Laboratory results published in article PMC9035045 (Cell chemical biology, 2021).
Non-standard residues stand in square brackets, D forms with d. Residues, ends and D or L forms follow the SMILES beside them. *: point of attachment. NH(CH2CH2O)11C2H4NHBiotinyl = O=C(CCCC[C@@H]1SC[C@@H]2NC(=O)N[C@@H]21)NCCOCCOCCOCCOCCOCCOCCOCCOCCOCCOCCOCCN*; Lys(iBu,2-norbornyl) = CC(C)CN(CCCC[C@H](N)C(=O)O)C1CC2CCC1C2; Lys(Me,2-norbornyl) = CN(CCCC[C@H](N)C(=O)O)C1CC2CCC1C2; Nva(5-morpholino) = N[C@@H](CCCN1CCOCC1)C(=O)O; Benzoyl(4-tBu) = CC(C)(C)c1ccc(C(=O)*)cc1; Gly(cBu) = N[C@H](C(=O)O)C1CCC1

What was measured:
274 purified Kme readers [1] = target: 274 purified Kme readers (Homo sapiens, UniProt Q13185); test: Protein domain microarray; assay type: binding; conditions: 1 μM, qualitative
274 purified Kme readers [2] = target: 274 purified Kme readers (Homo sapiens, UniProt P45973); test: Protein domain microarray; assay type: binding; conditions: 1 μM, qualitative
274 purified Kme readers [3] = target: T1, 274 purified Kme readers (Homo sapiens, UniProt Q9HC52); test: Protein domain microarray; assay type: binding; conditions: 1 μM, qualitative
T1 sequence (Q9HC52 1-69): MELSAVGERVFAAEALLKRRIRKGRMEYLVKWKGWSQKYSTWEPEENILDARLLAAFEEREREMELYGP

274 purified Kme readers [4] = target: T2, 274 purified Kme readers (Homo sapiens, UniProt O95931); test: Protein domain microarray; assay type: binding; conditions: 1 μM, qualitative
T2 sequence (O95931 1-69): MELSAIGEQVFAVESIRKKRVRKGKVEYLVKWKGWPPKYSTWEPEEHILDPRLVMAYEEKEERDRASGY

274 purified Kme readers [5] = target: T3, 274 purified Kme readers (Homo sapiens, UniProt O00257); test: Protein domain microarray; assay type: binding; conditions: 1 μM, qualitative
T3 sequence (O00257 1-69): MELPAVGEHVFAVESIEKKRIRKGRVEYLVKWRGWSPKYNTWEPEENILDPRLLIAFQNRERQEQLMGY

274 purified Kme readers [6] = target: T4, 274 purified Kme readers (Homo sapiens, UniProt Q8N8U2); test: Protein domain microarray; assay type: binding; conditions: 1 μM, qualitative
T4 sequence (Q8N8U2 1-67): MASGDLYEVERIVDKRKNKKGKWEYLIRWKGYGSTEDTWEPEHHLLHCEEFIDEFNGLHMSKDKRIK

274 purified Kme readers [7] = target: 274 purified Kme readers (Homo sapiens, UniProt P83916); test: Protein domain microarray; assay type: binding; conditions: 1 μM, qualitative
274 purified Kme readers [8] = target: T5, 274 purified Kme readers (Homo sapiens, UniProt Q14781); test: Protein domain microarray; assay type: binding; conditions: 1 μM, qualitative
T5 sequence (Q14781 1-70): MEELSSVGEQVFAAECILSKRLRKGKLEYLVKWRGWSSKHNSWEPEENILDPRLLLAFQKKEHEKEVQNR

274 purified Kme readers [9] = target: T6, 274 purified Kme readers (Homo sapiens, UniProt O95503); test: Protein domain microarray; assay type: binding; conditions: 1 μM, qualitative
T6 sequence (O95503 1-69): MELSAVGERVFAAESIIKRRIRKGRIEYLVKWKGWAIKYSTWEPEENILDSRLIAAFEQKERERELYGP

CBX2, CBX6, and CBX7 = test: ChIP-qPCR at endogenous Polycomb target genes; assay type: cell-based, mouse; conditions: 20 μM, wild-type mESCs (absence of CBX8)
CDYL2 = target: T7, CDYL2 (Homo sapiens, UniProt Q8N8U2); test: TR-FRET competitive displacement assay; assay type: binding
T7 sequence (Q8N8U2 1-75): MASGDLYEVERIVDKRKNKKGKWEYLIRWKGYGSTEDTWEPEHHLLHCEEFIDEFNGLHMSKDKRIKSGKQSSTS

CBX7 = target: T8, CBX7 (Mus musculus, UniProt Q8VDS3); test: CBX7 GFP reporter assay in mESCs; assay type: cell-based; conditions: result in words
T8 sequence (Q8VDS3 1-158): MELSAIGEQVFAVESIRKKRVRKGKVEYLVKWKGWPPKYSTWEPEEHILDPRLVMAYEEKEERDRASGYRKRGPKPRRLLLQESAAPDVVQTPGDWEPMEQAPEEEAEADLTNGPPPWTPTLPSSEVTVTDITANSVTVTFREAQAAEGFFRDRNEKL

mESCs = test: CellTiter-Glo cell viability assay; assay type: cell-based, mouse; conditions: 48 h, result in words
Outline: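 mESCs plated at 5,000 cells/well onto a ten-point 1:2 compound dilution series in mESC medium. 48 h at 37°C, 5% CO2. Lysed with CellTiter-Glo reagent; luminescence read after 15 min at room temperature in dim light.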

CBX8 = target: T9, CBX8 (Mus musculus, UniProt Q9QXV1); test: CBX8 GFP reporter assay in mESCs; assay type: cell-based; conditions: 48 h, result in words
T9 sequence (Q9QXV1 1-362): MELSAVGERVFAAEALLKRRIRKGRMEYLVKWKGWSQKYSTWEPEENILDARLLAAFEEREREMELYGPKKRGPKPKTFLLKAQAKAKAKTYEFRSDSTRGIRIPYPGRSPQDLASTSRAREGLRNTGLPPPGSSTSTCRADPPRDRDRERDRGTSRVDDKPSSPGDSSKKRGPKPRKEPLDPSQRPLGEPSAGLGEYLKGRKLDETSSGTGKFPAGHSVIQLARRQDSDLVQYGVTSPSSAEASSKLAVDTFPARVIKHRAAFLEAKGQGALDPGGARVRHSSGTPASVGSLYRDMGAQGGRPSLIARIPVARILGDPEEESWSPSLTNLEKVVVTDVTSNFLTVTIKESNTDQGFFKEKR
Outline: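 Mouse ESC reporter line carrying 12xZFHD1, 4xGAL4 and 7xTetO sites upstream of a Puromycin-GFP gene, made by recombinase-mediated cassette exchange. Cells grown feeder-free in high-glucose DMEM with 13.5% FBS and LIF. 2,000 cells/well seeded onto compound in triplicate: 10-point 2-fold series, or for ester analogues 15-point 1.5-fold series with 0.06% DMSO final. 48 h at 37°C. GFP read by flow cytometry on gated live single cells.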

Sequence of 274 purified Kme readers (Homo sapiens, UniProt Q13185) (Q13185 1-88): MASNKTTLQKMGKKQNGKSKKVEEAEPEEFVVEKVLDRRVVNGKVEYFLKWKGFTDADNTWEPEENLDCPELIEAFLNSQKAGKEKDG
Sequence of 274 purified Kme readers (Homo sapiens, UniProt P45973) (P45973 1-78): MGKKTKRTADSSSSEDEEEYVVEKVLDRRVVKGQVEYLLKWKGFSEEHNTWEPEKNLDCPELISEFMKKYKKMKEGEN
Sequence of 274 purified Kme readers (Homo sapiens, UniProt P83916) (P83916 1-79): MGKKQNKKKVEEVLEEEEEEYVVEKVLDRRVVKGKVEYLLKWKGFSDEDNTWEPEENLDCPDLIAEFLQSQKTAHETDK

binding to CBX3 on microarray (274 purified Kme readers [1]) | binding to CBX5 on microarray (274 purified Kme readers [2]) | binding to CBX8 CD on microarray (274 purified Kme readers [3]) | binding to CBX7 on microarray (274 purified Kme readers [4]) | binding to CBX4 on microarray (274 purified Kme readers [5]) | binding to the CD of CDYL2 on microarray (274 purified Kme readers [6]) | binding to CBX1 on microarray (274 purified Kme readers [7]) | binding to CBX2 CD on microarray (274 purified Kme readers [8]) | binding to CBX6 on microarray (274 purified Kme readers [9]) | Structure (SMILES) | chromatin binding of CBX2, CBX6, and CBX7 (CBX2, CBX6, and CBX7) | IC50 (CDYL2) [µM] | cellular activity in the CBX7 reporter cell line (CBX7) | cytotoxicity (mESCs) | GFP reactivation / cellular activity in the CBX8 reporter assay (CBX8)
did not display binding | did not display binding | bound strongly | less strongly | less strongly | weakly | did not display binding | bound strongly | less strongly | CC(C)CN(CCCC[C@H](NC(=O)[C@H](CCCN1CCOCC1)NC(=O)[C@@H](NC(=O)[C@H](Cc1ccccc1)NC(=O)c1ccc(C(C)(C)C)cc1)C1CCC1)C(=O)N[C@@H](CO)C(=O)NCCOCCOCCOCCOCCOCCOCCOCCOCCOCCOCCOCCNC(=O)CCCC[C@@H]1SC[C@@H]2NC(=O)N[C@@H]21)C1CC2CCC1C2 (stereo partly drawn) [Compound 39] ({Benzoyl(4-tBu)}-F[Gly(cBu)][Nva(5-morpholino)][Lys(iBu,2-norbornyl)]S-{NH(CH2CH2O)11C2H4NHBiotinyl}) | – | – | – | – | –
– | – | – | – | – | – | – | – | – | COC(=O)[C@H](CO)NC(=O)[C@H](CCCCN(CC(C)C)C1CC2CCC1C2)NC(=O)[C@H](CCCN1CCOCC1)NC(=O)[C@@H](NC(=O)[C@H](Cc1ccccc1)NC(=O)c1ccc(C(C)(C)C)cc1)C1CCC1 (stereo partly drawn) [Compound 34, Methyl N^6-(bicyclo[2.2.1]heptan-2-yl)-N^2-((S)-2-((S)-2-((S)-2-(4-(tert-butyl)benzamido)-3-phenylpropanamido)-2-cyclobutylacetamido)-5-morpholinopentanoyl)-N^6-isobutyl-L-lysyl-L-serinate] ({Benzoyl(4-tBu)}-F[Gly(cBu)][Nva(5-morpholino)][Lys(iBu,2-norbornyl)]S-OMe) | minimal effects on chromatin binding | ~100 | no cellular activity | – | –
– | – | – | – | – | – | – | – | – | COC(=O)[C@H](CO)NC(=O)[C@H](CCCCN(C)C1CC2CCC1C2)NC(=O)[C@H](CCCN1CCOCC1)NC(=O)[C@@H](NC(=O)[C@H](Cc1ccccc1)NC(=O)c1ccc(C(C)(C)C)cc1)C1CCC1 (stereo partly drawn) [Compound 38, Methyl N^6-(bicyclo[2.2.1]heptan-2-yl)-N^2-((S)-2-((S)-2-((S)-2-(4-(tert-butyl)benzamido)-3-phenylpropanamido)-2-cyclobutylacetamido)-5-morpholinopentanoyl)-N^6-methyl-L-lysyl-L-serinate] ({Benzoyl(4-tBu)}-F[Gly(cBu)][Nva(5-morpholino)][Lys(Me,2-norbornyl)]S-OMe) | – | 0.96 ± 0.14 | – | no cytotoxicity up to 100 μM | no cellular activity
